ChEMBL document CHEMBL1124663, “Design, synthesis, antineoplastic activity, and chemical properties of bis(carbamate) derivatives of 4,5-bis(hydroxymethyl)imidazole” (J Med Chem, 1989)

Legend:
Mus musculus [1] = assay: The percent of the median survival time of test mice compared to control mice, administered with 25 mg/kg compound on day 5 for L1210 tumor cells; format: functional
How it was run: (§1)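 L1210 leukemia, 10^5 cells implanted ip on day 0. Drug given ip daily on days 1-5 as a saline suspension freshly prepared before each injection. Read-out is median survival of treated versus control mice (% T/C), and log cell kill is derived from it.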

Mus musculus [2] = assay: Ability of 100 mg/kg of compound to kill L1210 tumor cells in mice is expressed as the log of the tumor cell population at the onset of treatment minus the log of the tumor cell population at the end of treatment; format: functional; how it was run: as §1
Mus musculus [3] = assay: Body weight difference (BWD) of test animals administered with 50 mg/kg compound is determined on day 14 for M5076 minus 1 tumor cells; format: functional
How it was run: (§2)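 M5076 sarcoma: 10^6 cells inoculated ip on day 0 in B6C3F1 mice. Fresh saline suspension dosed ip every fourth day, on days 1, 5, 9 and 13. Body weight difference in g (treated minus control) taken as day 14 minus day 1. Ten mice per group.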

Mus musculus [4] = assay: Body weight difference (BWD) of test animals administered with 200 mg/kg compound is determined on day 5 for L1210 tumor cells; format: functional
How it was run: (§3)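 L1210 leukaemia: 10^5 cells implanted ip on day 0 in mice. Freshly prepared saline suspension given ip once daily on days 1–5. Body weight difference in g (treated minus control) taken as day 5 minus day 1. Six animals per dose.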

Mus musculus [5] = assay: The percent of the median survival time of test mice compared to control mice is % T/C which refers to tumor size in this case. It is determined for mice administered with 60 mg/kg compound on day 11 for MX-1 tumor cells; format: functional; details: route intraperitoneal
How it was run: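 Human MX-1 mammary xenograft, a 1 mm3 (0.5 mg) tumor fragment implanted under the renal capsule of NCR-nu mice on day 0. Drug given ip as a fresh saline suspension on days 1, 5 and 9. Tumor size is assessed on day 11. A negative % T/C is percent shrinkage relative to the initial implant. Survivors in the toxicity group are […].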

Mus musculus [6] = assay: The percent of the median survival time of test mice compared to control mice, administered with 12.5 mg/kg compound on day 5 for L1210 tumor cells; format: functional; how it was run: as §1
Mus musculus [7] = assay: The toxicity day was evaluated on day 5 for L1210 tumor cells of test animals dosed with 100 mg/kg of compound; 6/6; format: functional
How it was run: (§4)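 L1210 leukaemia, 10^5 cells, implanted ip on day 0. Freshly prepared saline suspension dosed ip daily on days 1-5. Toxicity evaluated on day 5 as survivors over animals in the initial test group.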

Mus musculus [8] = assay: The toxicity day was evaluated on day 0 for LOX tumor cells of test animals dosed with 200 mg/kg of compound; 3/6; format: functional
Mus musculus [9] = assay: The percent of the median survival time of test mice compared to control mice is determined for mice administered with 50 mg/kg compound; format: functional
Mus musculus [10] = assay: The toxicity day was […] for M5076 minus 1 tumor cells of test animals dosed with 100 mg/kg of compound; 10/10; format: functional
How it was run: (§5)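 M5076 sarcoma, 10^6 cells, inoculated ip into B6C3F1 mice on day 0. Fresh saline suspension given ip every fourth day (days 1, 5, 9, 13). Toxicity survivors were scored on day 5 as survivors over initial group. Body-weight difference was day 14 minus day 1.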

Mus musculus [11] = assay: The percent of the median survival time of test mice compared to control mice is % T/C. It is determined for mice administered with 25 mg/kg compound on day 0 for LOX 1 tumor cells.; format: functional; details: route intraperitoneal
[12] = Retention time was determined; format: ADME
Mus musculus [13] = assay: Body weight difference (BWD) of test animals administered with 100 mg/kg compound is determined on day 5 for L1210 tumor cells; format: functional; how it was run: as §3
Mus musculus [14] = assay: Body weight difference (BWD) of test animals administered with 25 mg/kg compound is determined on day 5 for L1210 tumor cells; format: functional; how it was run: as §3
Mus musculus [15] = assay: The percent of the median survival time of test mice compared to control mice is % T/C. It is determined for mice administered with 100 mg/kg compound on day 0 for LOX 1 tumor cells.; format: functional; details: route intraperitoneal
Mus musculus [16] = assay: Ability of 25 mg/kg of compound to kill L1210 tumor cells in mice is expressed as the log of the tumor cell population at the onset of treatment minus the log of the tumor cell population at the end of treatment; format: functional; how it was run: as §1
Mus musculus [17] = assay: Body weight difference (BWD) of test animals administered with 25 mg/kg compound is determined on day 14 for M5076 minus 1 tumor cells; format: functional; how it was run: as §2
Mus musculus [18] = assay: Ability of 50 mg/kg of compound to kill M5076 tumor cells in mice is expressed as the log of the tumor cell population at the onset of treatment minus the log of the tumor cell population at the end of treatment; format: functional
How it was run: (§6)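 M5076 sarcoma, 10^6 cells ip on day 0 in B6C3F1 mice. Drug given ip as a fresh saline suspension every fourth day (days 1, 5, 9, 13). % T/C is median survival of treated versus control mice, counting long-term survivors. Cures are 60-day survivors. Log cell kill is derived from this.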

Mus musculus [19] = assay: Body weight difference (BWD) of test animals administered with 50 mg/kg compound is determined on day 10 for LOX tumor cells.
Mus musculus [20] = assay: The toxicity day was evaluated on day 0 for LOX tumor cells of test animals dosed with 25 mg/kg of compound; 6/6; format: functional
Mus musculus [21] = assay: The toxicity day was evaluated on day 11 for MX-1 tumor cells of test animals dosed with 60 mg/kg of compound; 6/6; format: functional
How it was run: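 Human MX-1 mammary tumour (1 mm3, 0.5 mg) implanted under the renal capsule of NCR-nu mice on day 0. Drug was given ip as a freshly made saline suspension on days 1, 5 and 9. Readout is survivors over initial group size.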

Mus musculus [22] = assay: Body weight difference (BWD) of test animals administered with 50 mg/kg compound is determined on day 5 for L1210 tumor cells; format: functional; how it was run: as §3
Mus musculus [23] = assay: The toxicity day was evaluated […] for M5076 minus 1 tumor cells of test animals dosed with 200 mg/kg of compound; 10/10; format: functional; how it was run: as §5
Mus musculus [24] = assay: Ability of 12.5 mg/kg of compound to kill L1210 tumor cells in mice is expressed as the log of the tumor cell population at the onset of treatment minus the log of the tumor cell population at the end of treatment; format: functional; how it was run: as §1
Mus musculus [25] = assay: Ability of 25 mg/kg of compound to kill M5076 tumor cells in mice is expressed as the log of the tumor cell population at the onset of treatment minus the log of the tumor cell population at the end of treatment; format: functional; how it was run: as §6
Mus musculus [26] = assay: Ability of 100 mg/kg of compound to kill M5076 tumor cells in mice is expressed as the log of the tumor cell population at the onset of treatment minus the log of the tumor cell population at the end of treatment; format: functional; how it was run: as §6
Mus musculus [27] = assay: The toxicity day was evaluated on day 5 for L1210 tumor cells of test animals dosed with 200 mg/kg of compound; 0/6; format: functional; how it was run: as §4
Mus musculus [28] = assay: Body weight difference (BWD) of test animals administered with 200 mg/kg compound is determined on day 10 for LOX tumor cells.
Mus musculus [29] = assay: The percent of the median survival time of test mice compared to control mice, administered with 100 mg/kg compound on day 5 for L1210 tumor cells; format: functional; how it was run: as §1

CNC(=O)OCc1nc(SC)n(C)c1COC(=O)NC
T/C (Mus musculus [1]): 111% | KE (Mus musculus [2]): -0.29 | BWD (Mus musculus [3]): -0.7 g | BWD (Mus musculus [4]): -3.6 g | T/C (Mus musculus [5]): -91% | T/C (Mus musculus [6]): 103% | Survivors / animals tested (Mus musculus [7]): 6 | Survivors / animals tested (Mus musculus [8]): 3 | T/C (Mus musculus [9]): 184% | Survivors / animals tested (Mus musculus [10]): 10 | T/C (Mus musculus [11]): 219% | TR [12]: 39 min | BWD (Mus musculus [13]): -1.9 g | BWD (Mus musculus [14]): 0 g | T/C (Mus musculus [15]): 365% | KE (Mus musculus [16]): -2.23 | BWD (Mus musculus [17]): -2 g | KE (Mus musculus [18]): -1.63 | BWD (Mus musculus [19]): -3.3 g | Survivors / animals tested (Mus musculus [20]): 6 | Survivors / animals tested (Mus musculus [21]): 6 | BWD (Mus musculus [22]): -0.5 g | Survivors / animals tested (Mus musculus [23]): 10 | KE (Mus musculus [24]): -2.35 | KE (Mus musculus [25]): -1.51 | KE (Mus musculus [26]): -0.34 | Survivors / animals tested (Mus musculus [27]): 0 | BWD (Mus musculus [28]): -11.5 g | T/C (Mus musculus [29]): 145%
